Drug metabolism, Km and Vmax data for 4 compounds are collected here from ChEMBL document CHEMBL3525985, “Regiospecificity and stereospecificity of human UDP-glucuronosyltransferases in the glucuronidation of estriol, 16-epiestriol, 17-epiestriol, and 13-epiestradiol” (Drug Metab Dispos, 2013).

Holding throughout (type): ADME
The target in data set [1] is T1, UDP-glucuronosyltransferase 2B17 (Homo sapiens, UniProt O75795).
T1 sequence (O75795 whole entry): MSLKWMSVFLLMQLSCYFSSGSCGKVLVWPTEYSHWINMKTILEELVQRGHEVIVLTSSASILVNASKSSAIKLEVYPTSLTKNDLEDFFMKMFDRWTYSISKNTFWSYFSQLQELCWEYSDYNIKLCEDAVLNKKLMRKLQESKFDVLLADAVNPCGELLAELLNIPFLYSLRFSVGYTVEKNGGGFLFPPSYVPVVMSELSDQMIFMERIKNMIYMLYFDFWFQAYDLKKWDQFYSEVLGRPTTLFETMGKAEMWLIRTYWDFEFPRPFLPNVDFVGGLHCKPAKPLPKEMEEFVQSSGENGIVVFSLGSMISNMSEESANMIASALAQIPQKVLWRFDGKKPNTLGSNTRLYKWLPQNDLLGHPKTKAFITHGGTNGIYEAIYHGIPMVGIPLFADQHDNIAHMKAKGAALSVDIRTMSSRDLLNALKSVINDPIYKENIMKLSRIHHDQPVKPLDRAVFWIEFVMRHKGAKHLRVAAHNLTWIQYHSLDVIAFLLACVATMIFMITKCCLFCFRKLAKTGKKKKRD
Kind of data set: Drug metabolism assessed as recombinant human C-terminal His-tagged UGT2B17-mediated 13-epiestradiol-17-glucuronide formation at 200 uM after 15 to 60 mins by HPLC analysis in presence of UDPGA. The note with it: recombinant enzyme. The method in brief:
(§1)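 Screening at a single substrate concentration of 200 μM, in triplicate. The reaction used 5 or 50 µg of UGT-enriched insect cell membranes in 50 mM phosphate pH 7.4 with 10 mM MgCl₂ and 5 mM UDPGA, 10% final DMSO. Incubation was 15–60 min at 37°C. Perchloric acid stopped the reaction and supernatants were analysed by HPLC. Controls lacked UDPGA. Rates were normalized to relative UGT expression level.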

Data set [2] has as its system Liver microsome. Kind of data set: Drug metabolism in human liver microsomes assessed as estriol-16-glucuronide formation after 15 to 60 mins by Michaelis-Menten equation analysis in presence of UDPGA. The method, boiled down: (§2)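 Pooled human liver microsomes (30 donors), 0.5 or 10 µg, with alamethicin at 5% of total protein. Incubated with 50 mM phosphate pH 7.4, 10 mM MgCl₂, 5 mM UDPGA and 10% DMSO for 15–60 min at 37°C. Each glucuronide regioisomer quantified by HPLC, in triplicate, with substrate consumption at or below 10%.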

Data set [3] addresses T2, UDP-glucuronosyltransferase 1A4 (Homo sapiens, UniProt P22310).
T2 sequence (P22310 whole entry): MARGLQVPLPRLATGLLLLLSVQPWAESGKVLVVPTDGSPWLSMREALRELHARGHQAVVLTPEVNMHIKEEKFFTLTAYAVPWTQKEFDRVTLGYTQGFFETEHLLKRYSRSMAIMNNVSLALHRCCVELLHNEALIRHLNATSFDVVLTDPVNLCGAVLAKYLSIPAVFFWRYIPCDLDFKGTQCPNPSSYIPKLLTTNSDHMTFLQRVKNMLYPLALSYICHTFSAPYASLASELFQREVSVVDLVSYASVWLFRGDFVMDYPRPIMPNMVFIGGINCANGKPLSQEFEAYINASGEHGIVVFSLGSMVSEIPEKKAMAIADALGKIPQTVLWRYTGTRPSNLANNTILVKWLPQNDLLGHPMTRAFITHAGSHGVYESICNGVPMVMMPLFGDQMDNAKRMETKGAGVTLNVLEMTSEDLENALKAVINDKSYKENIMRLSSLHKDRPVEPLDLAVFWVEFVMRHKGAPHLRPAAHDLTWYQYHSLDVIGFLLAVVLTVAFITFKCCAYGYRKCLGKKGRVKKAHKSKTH
Kind of data set: Drug metabolism assessed as recombinant human C-terminal His-tagged UGT1A4-mediated 16-epiestriol-16-glucuronide formation at 200 uM after 15 to 60 mins by HPLC analysis in presence of UDPGA. As to conditions: recombinant enzyme. The method in brief: as §1

The test system of data set [4] is Liver microsome. Kind of data set: Drug metabolism in human liver microsomes assessed as 16-epiestriol-16-glucuronide formation after 15 to 60 mins by Michaelis-Menten equation analysis in presence of UDPGA. The method, boiled down:
as §2

Data set [5] addresses T3, UDP-glucuronosyltransferase 1A8 (Homo sapiens, UniProt Q9HAW9).
T3 sequence (Q9HAW9 whole entry): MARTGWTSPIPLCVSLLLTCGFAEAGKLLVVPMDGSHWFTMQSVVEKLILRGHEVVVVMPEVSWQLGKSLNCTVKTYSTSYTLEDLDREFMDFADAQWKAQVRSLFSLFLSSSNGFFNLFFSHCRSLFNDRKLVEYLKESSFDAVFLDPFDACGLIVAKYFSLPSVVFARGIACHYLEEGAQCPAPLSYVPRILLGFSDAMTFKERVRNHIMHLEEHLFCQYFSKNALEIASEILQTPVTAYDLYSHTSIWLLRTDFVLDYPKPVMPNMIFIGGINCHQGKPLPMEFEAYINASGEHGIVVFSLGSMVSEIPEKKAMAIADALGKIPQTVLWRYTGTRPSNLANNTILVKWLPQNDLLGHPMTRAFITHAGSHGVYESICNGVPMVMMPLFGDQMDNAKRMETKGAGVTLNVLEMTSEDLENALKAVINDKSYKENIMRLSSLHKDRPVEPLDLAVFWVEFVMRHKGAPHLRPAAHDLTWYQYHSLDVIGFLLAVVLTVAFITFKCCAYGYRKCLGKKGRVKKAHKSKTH
Kind of data set: Drug metabolism assessed as recombinant human C-terminal His-tagged UGT1A8-mediated 16-epiestriol-3-glucuronide formation after 15 to 60 mins by Michaelis-Menten equation analysis in presence of UDPGA. The note with it: recombinant enzyme.

A short description of data set [6]: Drug metabolism in human intestine microsomes assessed as 17-epiestriol-3-glucuronide formation after 15 to 60 mins by Michaelis-Menten equation analysis in presence of UDPGA. The method, boiled down: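 Pooled human intestine microsomes (6 donors), 0.5 or 10 µg, with alamethicin at 5% of total protein. Incubated with 50 mM phosphate pH 7.4, 10 mM MgCl₂, 5 mM UDPGA and 10% DMSO for 15–60 min at 37°C. Each glucuronide regioisomer quantified by HPLC, in triplicate, with substrate consumption at or below 10%.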

`C[C@@]12CC[C@@H]3c4ccc(O)cc4CC[C@H]3[C@@H]1CC[C@@H]2O`: the Drug metabolism entry in data set [1] is reported as “metabolite_detected”.
In the case of `C[C@]12CC[C@@H]3c4ccc(O)cc4CC[C@H]3[C@@H]1C[C@@H](O)[C@@H]2O` [ESTRIOL], in data set [2], the Km came out at 13 µM and the Vmax came to 4347 pmol/min/mg.
For the compound `C[C@]12CC[C@@H]3c4ccc(O)cc4CC[C@H]3[C@@H]1C[C@H](O)[C@@H]2O` [EPIESTRIOL], in data set [3], the Drug metabolism entry is given as “metabolite_not_detected”. Further, in data set [4], the Km was 33 µM and the Vmax is on record as 8011 pmol/min/mg. In addition, the Drug metabolism in data set [5] stood at 0.5 pmol/min/mg.
Turning to `C[C@]12CC[C@@H]3c4ccc(O)cc4CC[C@H]3[C@@H]1C[C@@H](O)[C@H]2O`, in data set [6], the Km was determined as 251 µM and the Vmax came to 1239 pmol/min/mg.
